Assay results as given in paper PMC2887662 (Journal of medicinal chemistry, 2010).
“Also recorded” adds a separate entry of the source. Values belong to the compound of their own block, whether it stands above or below them.

Experiments:
[1] = tested on: panel of six different human tumor cell lines; test: Antiproliferative activity, panel of six cell lines; format: cell-based; conditions: for antiproliferative activity (in words): six human tumor cell lines; for IC50: Homo sapiens, read-out: IC50 values, range against the cell lines
Summary of the method: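 Cells in RPMI-1640 (Jurkat, HL-60, K562) or DMEM (MCF7, A549, HeLa) with 10% FBS and penicillin/streptomycin. 8 × 10^3 cells/well were preincubated 18 h, then exposed to a range of test compound concentrations in complete medium for 72 h at 37 °C, 5% CO2. Viability was read by MTT.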

HeLa cells = test: Flow cytometric cell cycle analysis, HeLa; format: cell-based, human; conditions: for G2/M cell population: 30 nM, 48 h, control 12%; for cell cycle effect in HeLa: 7 to 250 nM, 24 h
Jurkat cells [2] = test: Flow cytometric cell cycle analysis, Jurkat; format: cell-based, human
Jurkat cells [3] = test: Annexin-V/PI apoptosis assay; format: cell-based, human; conditions: 50 nM, 24-72 h
Summary of the method: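 After treatment for different times, Jurkat cells are co-stained with annexin-V-FITC (per the kit instructions) and PI. They are analysed by flow cytometry with excitation at 488 nm and emission filters at 525 nm (FITC, green) and 585 nm (PI, red). Externalised phosphatidylserine is scored as annexin-V positive cells.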

Jurkat cells [4] = test: Mitochondrial membrane potential; format: cell-based, human; conditions: 50 nM
Summary of the method: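 Mitochondrial potential is probed with the lipophilic cation JC-1. After different treatment times, cells are pelleted and resuspended in HBSS containing 1 µM JC-1, held for 10 min at 37 °C, then spun and resuspended in HBSS. Polarised mitochondria form aggregates with shifted emission. On depolarisation, JC-1 monomers emit at 530 nm.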

Jurkat cells [5] = test: Mitochondrial ROS production; format: cell-based, human; conditions: up to 72 h, HE and H2DCFDA
Summary of the method: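 After different treatment times, cells are pelleted and resuspended in HBSS containing hydroethidine (2.5 µM) or H2DCFDA (0.1 µM). They are incubated for 30 min at 37 °C, spun and resuspended in HBSS. Fluorescence is recorded directly by flow cytometry, with excitation at 488 nm and emission at 585 nm (ethidium, from superoxide) or 530 nm (DCF, from peroxides).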

[6] = tested on: caspase-3 in Jurkat cells; test: Caspase-3 activation by flow cytometry; format: cell-based, human; conditions: 50 nM, 24, 48, 72 h
Summary of the method: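 After different incubation times with test compound, cells are pelleted and fixed in Cytofix buffer for 20 min, then washed with Perm/Wash. They are stained for 30 min with a FITC-conjugated antibody against the human active caspase-3 fragment, washed and analysed by flow cytometry. Results are given as percentage of caspase-3 active fragment positive cells.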

[7] = tested on: PARP and Bcl-2 in Jurkat cells; test: Western blot for PARP cleavage and Bcl-2 expression; format: cell-based, human; conditions: 50 nM; for PARP cleavage: 24 h
Summary of the method: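 Jurkat cells were treated with test compound for varying times, washed in cold PBS and lysed on ice for 30 min. Lysates were spun at 15000g, 4 °C, 10 min, and protein was measured by BCA. 20 µg protein per lane was run on 7.5–15% SDS–PAGE and blotted to PVDF. Blots were probed with rabbit anti-Bcl-2 or anti-PARP (1:1000, 2 h, RT), then HRP secondary, and developed by ECL. Blots were stripped and reprobed for β-actin as loading control.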

HUVECs expressing GFP = test: Endothelial cell shape change assay; format: cell-based, human; conditions: 30 min after drug addition
Summary of the method: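 GFP-expressing HUVECs were grown in EGM-2 with endothelial cell growth supplement and seeded on collagen-coated slides 1 day before assay. Morphology and GFP fluorescence were imaged by confocal microscopy before and at several times after test compound addition. The GFP-positive cell area was quantified by image analysis.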

[8] = tested on: chick aortic vascular sprouts; test: Chick aortic ring assay; format: cell-based; conditions: 30 min incubation
Summary of the method: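 Aortic arches from day 14 chick embryos were cut into cross-sectional slices and embedded in Matrigel with complete medium. Endothelial sprouts or channels formed over 24–48 h. Various concentrations of test compound were then added, and vascular channels were photographed before and 30 min after addition.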

SMILES: COc1cccc(-c2ncnn2-c2cc(OC)c(OC)c(OC)c2)c1 [Compound 4i]
antiproliferative activity (in words) [1]: dramatic drop of potency; also recorded: inactivity

IC50 [1]: 3 to 20 nM
SMILES: CCOc1ccc(-c2ncnn2-c2cc(OC)c(OC)c(OC)c2)cc1Cl [Compound 4o, 5-(3-Chloro-4-ethoxyphenyl)-1-(3,4,5-trimethoxyphenyl)-1H-1,2,4-triazole]
G2/M cell population (HeLa cells): over 70%
cell cycle effect in HeLa (HeLa cells): clear G2/M arrest pattern in a concentration-dependent manner
cell cycle effect in Jurkat (Jurkat cells [2]): significant block in the G2/M phase
induction of apoptosis (annexin-V positive cells) (Jurkat cells [3]): significant induction of apoptotic cells after 24 h
mitochondrial transmembrane potential (JC-1) (Jurkat cells [4]): depolarization of the mitochondrial membrane potential
ROS production (Jurkat cells [5]): induced the production of large amounts of ROS
caspase-3 activation [6]: activation of caspase-3 in a time-dependent manner
Bcl-2 expression [7]: decreased expression of Bcl-2
PARP cleavage [7]: extensive formation of the typical 89 kDa fragment of PARP

SMILES: COc1cc(-n2ncnc2-c2ccc(Cl)c(Cl)c2)cc(OC)c1OC [Compound 4f]
antiproliferative activity (in words) [1]: did not yield active compounds

SMILES: COc1cc(-n2ncnc2-c2cccc([N+](=O)[O-])c2)cc(OC)c1OC [Compound 4r]
antiproliferative activity (in words) [1]: did not yield active compounds

SMILES: COc1cc(-n2ncnc2-c2ccc(Cl)cc2)cc(OC)c1OC [Compound 4d]
antiproliferative activity (in words) [1]: did not yield active compounds

SMILES: CCOc1ccc(-c2ncnn2-c2cc(OC)c(OC)c(OC)c2)cc1 [Compound 4l, 1-(3,4,5-Trimethoxyphenyl)-5-(4-ethoxyphenyl)-1H-1,2,4-triazole]
G2/M cell population (HeLa cells): over 70%
cell cycle effect in HeLa (HeLa cells): clear G2/M arrest pattern in a concentration-dependent manner
cell cycle effect in Jurkat (Jurkat cells [2]): significant block in the G2/M phase
induction of apoptosis (annexin-V positive cells) (Jurkat cells [3]): significant induction of apoptotic cells after 24 h
mitochondrial transmembrane potential (JC-1) (Jurkat cells [4]): depolarization of the mitochondrial membrane potential
ROS production (Jurkat cells [5]): induced the production of large amounts of ROS
caspase-3 activation [6]: activation of caspase-3 in a time-dependent manner
Bcl-2 expression [7]: decreased expression of Bcl-2
PARP cleavage [7]: extensive formation of the typical 89 kDa fragment of PARP
lowest concentration causing HUVEC retraction and membrane blebs (HUVECs expressing GFP): 0.5 µM
effect on vascular sprouts from chick aortic ring [8]: disrupted formation of vascular sprouts

SMILES: COc1cc(-n2ncnc2-c2ccccc2)cc(OC)c1OC [Compound 4a]
antiproliferative activity (in words) [1]: did not yield active compounds

SMILES: COc1cc(-n2ncnc2-c2cccc(F)c2)cc(OC)c1OC [Compound 4c]
antiproliferative activity (in words) [1]: did not yield active compounds

SMILES: COc1ccc(/C=C\c2cc(OC)c(OC)c(OC)c2)cc1O [CA-4, combretastatin A-4, reference compound]
IC50 [1]: 4 to 370 nM

SMILES: CCOc1cccc(-c2ncnn2-c2cc(OC)c(OC)c(OC)c2)c1 [Compound 4m]
antiproliferative activity (in words) [1]: inactivity

SMILES: COc1ccccc1-c1ncnn1-c1cc(OC)c(OC)c(OC)c1 [Compound 4j]
antiproliferative activity (in words) [1]: dramatic drop of potency

SMILES: COc1cc(-n2ncnc2-c2ccc(F)cc2)cc(OC)c1OC [Compound 4b]
antiproliferative activity (in words) [1]: did not yield active compounds
